What was measured:
S. aureus = experiment: Resistance acquisition assay; type: cell-based, Staphylococcus aureus; conditions: second assay, concentration kept constant (half of the initial MIC), 30 days
[1] = test system: S. aureus bacterial strain ATCC25923; experiment: In vivo hernia mesh infection model; design: species or system New Zealand white rabbits; conditions: rabbit, 14 days after surgery
Outline: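 Rabbit mesh-implant infection model; anaesthesia im 15 min pre-surgery with ketamine (70 mg kg), diazepam and chlorpromazine (1.5 mg kg⁻¹ each). S. aureus ATCC25923 was grown on LB agar 24 h, 37 °C, then overnight in LB and diluted in 0.9 % saline to a target 10^6 CFU.mL⁻¹. At 14 days animals were xylazine-sedated (im), CO₂-euthanised; implant fragments examined by light microscopy and SEM.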

Molecule | increase of relative MIC (S. aureus) | inflammatory reaction (histology) [1] | macroscopic observations at necropsy compared with uncoated mesh [1] | skin fistula, necrosis, or edema at necropsy ([1]; n = 7 per group) | bacteria presence in tissue (histology, S. aureus immunolabeling) ([1]; qualitative)
Poly(L-arginine) [PAR30] | strongly stable |  |  |  | 
CN(C)[C@@H]1C(O)=C(C(N)=O)C(=O)[C@@]2(O)C(O)=C3C(=O)c4c(O)cccc4[C@@](C)(O)[C@H]3C[C@@H]12 [tetracycline] | around 3 times |  |  |  | 
[H]/N=C(\N/C(=N/[H])NCCCCCCNC(=N)NC(=N)Nc1ccc(Cl)cc1)Nc1ccc(Cl)cc1 [CHX, Chlorhexidine] |  | moderate inflammatory reaction | less purulent material, weak hypervascularization, and better tissue integration | no animal developed skin fistula, necrosis, or edema | not recorded or noticeably reduced

Reference: article PMC11364137 (Materials Today Bio, 2024)
